The values that follow come from ChEMBL document CHEMBL1148012, “Synthesis, inhibition and binding of simple non-nitrogen inhibitors of monoamine transporters” (Bioorg Med Chem, 2007).

The target in assay [1] is T1, Sodium-dependent serotonin transporter (Homo sapiens, UniProt P31645). Kind of assay: Inhibition of [3H]SER uptake in human SERT expressed in COS1 cell membrane. The class given is functional, cell-based, COS-1. In short, it runs like this: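 Intact COS-1 cells stably expressing hSERT, grown two days at 37 °C, washed in PBSCM pH 7.4. Drug dilutions preincubated 30 min, then 30–100 nM [3H]5-HT added with drug. Uptake 10 min at 20 °C, stopped by aspiration and washing. Accumulated radioactivity counted after solubilising cells in scintillant. IC50 determined.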

The target of assay [2] is T2, Sodium-dependent noradrenaline transporter (Homo sapiens, UniProt P23975). Kind of assay: Displacement of [125I]RTI55 from human NET expressed in COS1 cell membrane. It counts as cell membranes, COS-1. On the technique in general: Loss of bound radioactivity is the signal in a displacement assay; it reports binding, not function.
In assay [3] the target is T3, Sodium-dependent dopamine transporter (Homo sapiens, UniProt Q01959). Briefly: Displacement of [125I]RTI55 from human DAT expressed in COS1 cell membrane. The class given is cell membranes, COS-1. In short, it runs like this:
(§1)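 Membranes from COS-1 cells stably transfected with hDAT or hSERT (pIRES, blasticidin selection), homogenised and washed, resuspended in PBSCM. Filtration onto PEI-soaked GF/B filters, scintillation counting.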

Assay [4] concerns the target T3, Sodium-dependent dopamine transporter. Kind of assay: Inhibition of [3H]DA uptake in human DAT expressed in COS1 cell membrane. It counts as functional, cell-based, COS-1. In short, it runs like this:
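Intact COS-1 cells stably expressing hDAT, grown two days at 37 °C, washed in PBSCM pH 7.4. Drug dilutions preincubated 30 min, then 30–100 nM [3H]DA added with drug. Uptake 10 min at 20 °C, stopped by aspiration and washing. Accumulated radioactivity counted after solubilising cells in scintillant. IC50 determined.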

Assay [5] concerns the target T2, Sodium-dependent noradrenaline transporter. Kind of assay: Inhibition of [3H]DA uptake in human NET expressed in COS1 cell membrane. It counts as functional, cell-based, COS-1.
For assay [6], the target named is T1, Sodium-dependent serotonin transporter. Kind of assay: Displacement of [125I]RTI55 from human SERT expressed in COS1 cell membrane. It counts as cell membranes, COS-1. In short, it runs like this: as §1

T3 sequence (Q01959 whole entry): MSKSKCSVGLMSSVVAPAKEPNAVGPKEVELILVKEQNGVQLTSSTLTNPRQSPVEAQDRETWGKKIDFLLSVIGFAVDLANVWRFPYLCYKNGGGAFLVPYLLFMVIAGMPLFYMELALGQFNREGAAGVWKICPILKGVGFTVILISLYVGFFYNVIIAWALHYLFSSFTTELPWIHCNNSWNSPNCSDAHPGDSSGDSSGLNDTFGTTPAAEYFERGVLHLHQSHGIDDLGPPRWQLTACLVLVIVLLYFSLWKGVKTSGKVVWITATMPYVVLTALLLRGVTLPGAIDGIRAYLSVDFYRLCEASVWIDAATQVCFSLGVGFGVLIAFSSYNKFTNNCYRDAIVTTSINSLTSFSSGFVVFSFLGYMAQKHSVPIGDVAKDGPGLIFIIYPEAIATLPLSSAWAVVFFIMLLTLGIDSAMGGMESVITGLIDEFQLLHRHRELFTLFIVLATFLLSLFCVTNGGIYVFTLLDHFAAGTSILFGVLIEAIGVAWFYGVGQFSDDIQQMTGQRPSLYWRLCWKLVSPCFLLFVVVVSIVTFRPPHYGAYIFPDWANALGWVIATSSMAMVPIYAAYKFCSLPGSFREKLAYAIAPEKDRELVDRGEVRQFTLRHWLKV
T2 sequence (P23975 whole entry): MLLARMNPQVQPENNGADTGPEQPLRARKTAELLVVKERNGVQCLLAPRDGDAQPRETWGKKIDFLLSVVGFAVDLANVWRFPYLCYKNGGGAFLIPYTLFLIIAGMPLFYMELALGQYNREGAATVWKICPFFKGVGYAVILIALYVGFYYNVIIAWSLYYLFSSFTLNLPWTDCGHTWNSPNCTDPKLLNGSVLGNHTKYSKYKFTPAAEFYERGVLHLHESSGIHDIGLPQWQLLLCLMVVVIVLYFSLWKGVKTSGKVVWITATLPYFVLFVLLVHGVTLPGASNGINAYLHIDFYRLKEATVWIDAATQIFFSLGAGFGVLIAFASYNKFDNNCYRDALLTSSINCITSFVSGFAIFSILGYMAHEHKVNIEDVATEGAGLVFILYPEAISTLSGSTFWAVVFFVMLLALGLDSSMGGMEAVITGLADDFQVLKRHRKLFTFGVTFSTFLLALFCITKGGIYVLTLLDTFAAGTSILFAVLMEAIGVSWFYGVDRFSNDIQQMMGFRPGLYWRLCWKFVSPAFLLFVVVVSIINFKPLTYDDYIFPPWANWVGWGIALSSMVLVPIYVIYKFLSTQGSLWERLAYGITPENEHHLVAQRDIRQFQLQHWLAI
T1 sequence (P31645 whole entry): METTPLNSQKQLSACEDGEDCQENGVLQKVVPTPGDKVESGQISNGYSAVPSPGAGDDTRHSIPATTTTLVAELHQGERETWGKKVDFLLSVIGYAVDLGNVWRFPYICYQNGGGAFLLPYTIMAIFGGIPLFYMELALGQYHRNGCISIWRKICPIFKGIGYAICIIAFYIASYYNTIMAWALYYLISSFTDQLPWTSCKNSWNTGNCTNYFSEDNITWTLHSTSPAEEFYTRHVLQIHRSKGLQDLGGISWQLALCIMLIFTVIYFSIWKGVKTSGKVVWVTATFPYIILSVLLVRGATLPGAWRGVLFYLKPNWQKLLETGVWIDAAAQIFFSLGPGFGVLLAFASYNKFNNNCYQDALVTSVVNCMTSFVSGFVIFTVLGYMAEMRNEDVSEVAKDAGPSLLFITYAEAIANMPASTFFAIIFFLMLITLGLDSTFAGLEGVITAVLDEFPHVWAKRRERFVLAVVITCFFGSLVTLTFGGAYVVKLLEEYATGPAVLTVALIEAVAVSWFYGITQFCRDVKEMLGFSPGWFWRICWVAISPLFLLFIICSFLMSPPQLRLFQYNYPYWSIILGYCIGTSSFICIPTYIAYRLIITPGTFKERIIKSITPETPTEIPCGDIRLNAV

As to `COC(=O)C1=C(c2ccc(C(C)=O)cc2)CCC1`, the Ki in assay [1] came out at 1160 µM; in assay [2], 240 µM; in assay [3] it was 335 µM; in assay [4], 49 µM; in assay [5], 646 µM; in assay [6], 296 µM.

As a reminder, the Ki is a measure of affinity in units of concentration, obtained from inhibition or displacement.
